The values that follow come from ChEMBL document CHEMBL3994579, “Synthesis and antibacterial activity of novel 3-O-descladinosylazithromycin derivatives” (2017).

Holding throughout (format): functional
Assay [1] concerns Staphylococcus aureus. The experiment in a line: Antibacterial activity against erythromycin-susceptible Staphylococcus aureus ATCC 25923 by broth microdilution method. In short, it runs like this:
(§1)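 MICs were determined in vitro by broth microdilution following the NCCL-recommended method. Azithromycin and clarithromycin were run alongside as reference antibiotics on the same strain panel.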
A general note: Broth dilution looks for growth in wells or tubes with falling amounts of substance.

A further assay deals with Escherichia coli. Kind of assay: Antibacterial activity against penicillin-susceptible Escherichia coli ATCC 25922 by broth microdilution method. In short, it runs like this:
as §1

The test system of assay [2] is Streptococcus pyogenes. The experiment in a line: Antibacterial activity against erythromycin-susceptible Streptococcus pyogenes clinical isolate by broth microdilution method. In short, it runs like this: as §1
The next assay deals with Pseudomonas aeruginosa. The experiment in a line: Antibacterial activity against penicillin-susceptible Pseudomonas aeruginosa ATCC 27853 by broth microdilution method. In short, it runs like this: as §1
For another assay, the system named is Bacillus subtilis. The experiment in a line: Antibacterial activity against erythromycin/penicillin-susceptible Bacillus subtilis ATCC 9372 by broth microdilution method. In short, it runs like this:
as §1

Assay [3] has as its system Staphylococcus epidermidis. Kind of assay: Antibacterial activity against penicillin-resistant Staphylococcus epidermidis clinical isolate by broth microdilution method. In short, it runs like this: (§2)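 Broth microdilution per NCCL recommendation, read as minimal inhibitory concentration, run alongside azithromycin and clarithromycin references. Strains: S. pneumoniae B1 (erythromycin-resistant, ermB), A22072 (erythromycin-resistant, mefA), AB11 (erythromycin-resistant, erm and mef); S. aureus ATCC29213 ([…]); S. epidermidis clinical isolate (penicillin-resistant, not characterized).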

The test system of assay [4] is Staphylococcus aureus. The experiment in a line: Antibacterial activity against […] Staphylococcus aureus ATCC 29213 by broth microdilution method. In short, it runs like this:
as §2

For assay [5], the system named is Streptococcus pneumoniae. The experiment in a line: Antibacterial activity against erythromycin-resistant Streptococcus pneumoniae B1 expressing ermB gene by broth microdilution method. In short, it runs like this: as §2
Assay [6] has as its system Streptococcus pneumoniae. The experiment in a line: Antibacterial activity against erythromycin-resistant Streptococcus pneumoniae A22072 expressing mefA gene by broth microdilution method. In short, it runs like this: as §2
Assay [7] deals with Streptococcus pneumoniae. The experiment in a line: Antibacterial activity against erythromycin-resistant Streptococcus pneumoniae AB11 expressing ermB/mefA genes by broth microdilution method. In short, it runs like this:
as §2

For assay [8], the system named is Streptococcus pyogenes. The experiment in a line: Antibacterial activity against erythromycin-resistant Streptococcus pyogenes R1 clinical isolate by broth microdilution method.

Each structure is given as a SMILES string. Values after ≈ are worked out from the molar mass of the structure shown.

Broadly, the MIC is the smallest concentration in the dilution series that meets the test's criterion for growth inhibition. A lower MIC goes with inhibition by little substance. As for `CC[C@H]1OC(=O)[C@H](C)[C@@H](OC(=O)Nc2ccc(F)cc2)[C@H](C)[C@@H](O[C@@H]2O[C@H](C)C[C@H](N(C)C)[C@H]2O)[C@](C)(O)C[C@@H](C)CN(C)[C@H](C)[C@H]2OC(=O)O[C@@]21C`, the MIC against Staphylococcus aureus [1] is 32 µg/mL (≈ 42.4 µM); with Escherichia coli, 128 µg/mL (≈ 170 µM); with Streptococcus pyogenes [2], 0.25 µg/mL (≈ 0.332 µM); in the assay on Pseudomonas aeruginosa, 128 µg/mL (≈ 170 µM); against Bacillus subtilis it was 16 µg/mL (≈ 21.2 µM); in assay [3], 64 µg/mL (≈ 84.9 µM). Further, the MIC in the assay with Staphylococcus aureus [4] was 64 µg/mL (≈ 84.9 µM); in the assay on Streptococcus pneumoniae [5] it was 32 µg/mL (≈ 42.4 µM); against Streptococcus pneumoniae [6], 2 µg/mL (≈ 2.65 µM); in the assay with Streptococcus pneumoniae [7] it was 8 µg/mL (≈ 10.6 µM); against Streptococcus pyogenes [8], 64 µg/mL (≈ 84.9 µM).

Turning to `CC[C@H]1OC(=O)[C@H](C)[C@@H](OC(=O)Nc2ccccc2)[C@H](C)[C@@H](O[C@@H]2O[C@H](C)C[C@H](N(C)C)[C@H]2O)[C@](C)(O)C[C@@H](C)CN(C)[C@H](C)[C@@H](OC(=O)NCc2ccc(C)cc2)[C@]1(C)O`, the minimal inhibitory concentration (MIC) was determined as 32 µg/mL (≈ 37.3 µM) in the assay with Staphylococcus aureus [1]; 128 µg/mL (≈ 149 µM) with Escherichia coli; 4 µg/mL (≈ 4.67 µM) in the assay on Streptococcus pyogenes [2]; 128 µg/mL (≈ 149 µM) against Pseudomonas aeruginosa; 32 µg/mL (≈ 37.3 µM) against Bacillus subtilis; 16 µg/mL (≈ 18.7 µM) in assay [3]. Also, the MIC was found to be 128 µg/mL (≈ 149 µM) with Staphylococcus aureus [4]; 64 µg/mL (≈ 74.7 µM) in the assay on Streptococcus pneumoniae [5]; 16 µg/mL (≈ 18.7 µM) in the assay with Streptococcus pneumoniae [6]; 64 µg/mL (≈ 74.7 µM) against Streptococcus pneumoniae [7]; 64 µg/mL (≈ 74.7 µM) against Streptococcus pyogenes [8].

As for `CC[C@H]1OC(=O)[C@H](C)[C@@H](OC(=O)Nc2cccc(C(F)(F)F)c2)[C@H](C)[C@@H](O[C@@H]2O[C@H](C)C[C@H](N(C)C)[C@H]2O)[C@](C)(O)C[C@@H](C)CN(C)[C@H](C)[C@H]2OC(=O)O[C@@]21C`, the MIC is 16 µg/mL (≈ 19.9 µM) against Staphylococcus aureus [1]; 128 µg/mL (≈ 159 µM) in the assay on Escherichia coli; 1 µg/mL (≈ 1.24 µM) against Streptococcus pyogenes [2]; 128 µg/mL (≈ 159 µM) against Pseudomonas aeruginosa; 64 µg/mL (≈ 79.6 µM) in the assay with Bacillus subtilis; 0.5 µg/mL (≈ 0.622 µM) in assay [3]. Moreover, the MIC worked out at 128 µg/mL (≈ 159 µM) with Staphylococcus aureus [4]; 32 µg/mL (≈ 39.8 µM) in the assay on Streptococcus pneumoniae [5]; 8 µg/mL (≈ 9.95 µM) against Streptococcus pneumoniae [6]; 8 µg/mL (≈ 9.95 µM) against Streptococcus pneumoniae [7]; 64 µg/mL (≈ 79.6 µM) against Streptococcus pyogenes [8].

Turning to `CC[C@H]1OC(=O)[C@H](C)[C@@H](OC(=O)Nc2cccc(C)c2)[C@H](C)[C@@H](O[C@@H]2O[C@H](C)C[C@H](N(C)C)[C@H]2O)[C@](C)(O)C[C@@H](C)CN(C)[C@H](C)[C@H]2OC(=O)O[C@@]21C`, the MIC was determined as 2 µg/mL (≈ 2.67 µM) in the assay with Staphylococcus aureus [1]; 64 µg/mL (≈ 85.3 µM) against Escherichia coli; 1 µg/mL (≈ 1.33 µM) in the assay with Streptococcus pyogenes [2]; 64 µg/mL (≈ 85.3 µM) with Pseudomonas aeruginosa; 8 µg/mL (≈ 10.7 µM) in the assay on Bacillus subtilis; 4 µg/mL (≈ 5.33 µM) in assay [3]. Moreover, the MIC against Staphylococcus aureus [4] was found to be 64 µg/mL (≈ 85.3 µM); in the assay on Streptococcus pneumoniae [5], 64 µg/mL (≈ 85.3 µM); against Streptococcus pneumoniae [6], 8 µg/mL (≈ 10.7 µM); in the assay on Streptococcus pneumoniae [7], 16 µg/mL (≈ 21.3 µM); in the assay with Streptococcus pyogenes [8], 32 µg/mL (≈ 42.7 µM).

For the compound `CC[C@H]1OC(=O)[C@H](C)[C@@H](OC(=O)Nc2cccc(Cl)c2)[C@H](C)[C@@H](O[C@@H]2O[C@H](C)C[C@H](N(C)C)[C@H]2O)[C@](C)(O)C[C@@H](C)CN(C)[C@H](C)[C@H]2OC(=O)O[C@@]21C`, the MIC in the assay with Staphylococcus aureus [1] was 8 µg/mL (≈ 10.4 µM); with Escherichia coli, 128 µg/mL (≈ 166 µM); in the assay on Streptococcus pyogenes [2] it was 0.25 µg/mL (≈ 0.325 µM); against Pseudomonas aeruginosa, 128 µg/mL (≈ 166 µM); with Bacillus subtilis, 16 µg/mL (≈ 20.8 µM); in assay [3] it was 0.5 µg/mL (≈ 0.649 µM). Further, the MIC against Staphylococcus aureus [4] was 64 µg/mL (≈ 83.1 µM); with Streptococcus pneumoniae [5], 32 µg/mL (≈ 41.5 µM); in the assay with Streptococcus pneumoniae [6], 1 µg/mL (≈ 1.3 µM); with Streptococcus pneumoniae [7] it was 4 µg/mL (≈ 5.19 µM); in the assay with Streptococcus pyogenes [8], 32 µg/mL (≈ 41.5 µM).

Take `CC[C@H]1OC(=O)[C@H](C)[C@@H](OC(=O)NCc2ccccc2)[C@H](C)[C@@H](O[C@@H]2O[C@H](C)C[C@H](N(C)C)[C@H]2OC(C)=O)[C@](C)(O)C[C@@H](C)CN(C)[C@H](C)[C@H]2OC(=O)O[C@@]21C`: the minimal inhibitory concentration (MIC) in the assay on Staphylococcus aureus [1] stood at 64 µg/mL (≈ 80.8 µM); in the assay on Escherichia coli, 128 µg/mL (≈ 162 µM); against Streptococcus pyogenes [2], 8 µg/mL (≈ 10.1 µM); with Pseudomonas aeruginosa, 128 µg/mL (≈ 162 µM); in the assay with Bacillus subtilis, 64 µg/mL (≈ 80.8 µM); in assay [3], 64 µg/mL (≈ 80.8 µM). Besides, the MIC in the assay on Staphylococcus aureus [4] was 64 µg/mL (≈ 80.8 µM); against Streptococcus pneumoniae [5], 128 µg/mL (≈ 162 µM); in the assay on Streptococcus pneumoniae [6], 32 µg/mL (≈ 40.4 µM); in the assay with Streptococcus pneumoniae [7], 64 µg/mL (≈ 80.8 µM); with Streptococcus pyogenes [8], 128 µg/mL (≈ 162 µM).

As for `CC[C@H]1OC(=O)[C@H](C)[C@@H](OC(=O)Nc2cccc(OC)c2)[C@H](C)[C@@H](O[C@@H]2O[C@H](C)C[C@H](N(C)C)[C@H]2OC(C)=O)[C@](C)(O)C[C@@H](C)CN(C)[C@H](C)[C@H]2OC(=O)O[C@@]21C`, the MIC came out at 32 µg/mL (≈ 39.6 µM) against Staphylococcus aureus [1]; 64 µg/mL (≈ 79.2 µM) against Escherichia coli; 2 µg/mL (≈ 2.48 µM) with Streptococcus pyogenes [2]; 64 µg/mL (≈ 79.2 µM) in the assay with Pseudomonas aeruginosa; 16 µg/mL (≈ 19.8 µM) against Bacillus subtilis; 32 µg/mL (≈ 39.6 µM) in assay [3]. Further, the MIC in the assay on Staphylococcus aureus [4] came out at 64 µg/mL (≈ 79.2 µM); in the assay on Streptococcus pneumoniae [5], 128 µg/mL (≈ 158 µM); in the assay with Streptococcus pneumoniae [6], 16 µg/mL (≈ 19.8 µM); in the assay with Streptococcus pneumoniae [7], 32 µg/mL (≈ 39.6 µM); in the assay on Streptococcus pyogenes [8], 128 µg/mL (≈ 158 µM).
